CHRM1 antagonist: human M1 muscarinic receptor antagonists, primary screen, CHO-K1 cells, Fluo-8 calcium fluorescence, 1536-well; Muscarinic acetylcholine receptor M1 (Homo sapiens), P11229; CHO-K1 hM1, ACh EC80 antagonist; inhibition, % at 3 µM; 360,000 tested, 1.3% active; AID 588852, 2011;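 active = percent inhibition above its own plate's cutoff, namely the mean of that plate's compound wells plus 3 SD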;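 also: peak over basal fluorescence ratio during 140 s after agonist addition; 0% = ACh EC80 plus DMSO and 100% = DMSO alone without agonist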
Target sequence (P11229 whole entry, looked up): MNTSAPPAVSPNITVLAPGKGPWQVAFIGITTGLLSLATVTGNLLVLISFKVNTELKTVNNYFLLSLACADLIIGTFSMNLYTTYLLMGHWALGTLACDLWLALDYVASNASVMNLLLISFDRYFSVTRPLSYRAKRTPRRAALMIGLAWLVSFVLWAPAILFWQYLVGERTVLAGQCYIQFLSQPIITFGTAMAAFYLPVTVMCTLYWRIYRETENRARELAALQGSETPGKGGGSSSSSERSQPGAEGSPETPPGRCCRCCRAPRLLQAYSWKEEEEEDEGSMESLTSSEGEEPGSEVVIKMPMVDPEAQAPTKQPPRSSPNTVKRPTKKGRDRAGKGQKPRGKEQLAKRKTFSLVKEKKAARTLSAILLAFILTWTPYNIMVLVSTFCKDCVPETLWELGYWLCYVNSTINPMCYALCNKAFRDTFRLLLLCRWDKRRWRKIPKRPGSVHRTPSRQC
CHRM5 antagonist: human M5 muscarinic receptor antagonists, primary screen, CHO cells, Fluo-8 calcium fluorescence | Muscarinic acetylcholine receptor M5 (Homo sapiens), P08912 | CHO-hM5 cells, ACh EC80 | inhibition, % at 3 µM | 360,000 tested, 0.59% active;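 active = inhibition above a per-plate cutoff, the mean of that plate's test compounds plus 3 SD, cut at about 27% in these data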;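 also: 0% = acetylcholine EC80 with DMSO and 100% = DMSO without agonist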
M5 PAM: human M5 muscarinic receptor positive allosteric modulators, primary screen, CHO-K1 cells, Fluo-8 calcium fluorescence. CHO-K1 hM5, ACh EC20 PAM; 0% = ACh EC20, 100% = ACh EC100. 360,000 tested, 0.3% active. activation, % at 3 µM. Muscarinic acetylcholine receptor M5 (Homo sapiens), P08912. AID 624038, 2012;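 active = activation above the run cutoff, the mean activation of all test compounds plus 3 SD, cut at about 18% in these data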
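Probe or stimulus: acetylcholine, EC20 level; Assay system: human M5 receptor in CHO-K1 cells; Schedule: compound preincubation 140 s before EC20 acetylcholine addition; Technique: intracellular calcium via Fluo-8 fluorescence; Dosing: single-point, 3 µM nominal; Read-out basis: percent activation from peak-over-basal fluorescence ratio, scaled EC20-to-EC100 acetylcholine; Repeats: one well per compound, no replicates.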
M5 ag: human M5 muscarinic receptor agonists, primary screen, CHO-K1 cells, Fluo-8 calcium fluorescence; Muscarinic acetylcholine receptor M5 (Homo sapiens), P08912; CHO-K1 hM5 cells; 0% DMSO wells, 100% maximal acetylcholine response; activation, % at 3 µM; 360,000 tested, 0.19% active; AID 624037, 2012;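 active = activation above the run's mean over test compounds plus 3 SD, cut at about 23% in these data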;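 also: signal is peak over basal fluorescence ratio across the kinetic read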
CHRM1 agonist: human M1 muscarinic receptor agonists, primary screen, Fluo-8 calcium fluorescence, CHO-K1 cells, HTS; CHO-K1 hM1, agonist mode; 0% DMSO, 100% acetylcholine EC100; activation, % at 3 µM; 360,000 tested, 0.33% active; Muscarinic acetylcholine receptor M1 (Homo sapiens), P11229;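 active = activation above the run's mean compound activation plus 3 SD, cut at about 16% in these data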;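 also: peak over basal fluorescence ratio within a 140 s kinetic read after compound addition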
M1 PAM: human M1 muscarinic receptor positive allosteric modulators, primary screen, CHO-K1 cells, Fluo-8 calcium fluorescence, 1536-well. CHO-K1 hM1, ACh EC20; 0% = ACh EC20, 100% = maximal ACh. activation, % at 3 µM. 360,000 tested, 0.088% active. AID 588819, 2011; in the data active = activation above about 19%, passing the limit was not always enough
* = called active by the depositor; nt = not tested or not shown. The list is not random: actives were taken first. Their share in the collection is about 2%.

SMILES	CHRM1 antagonist	CHRM5 antagonist	M5 PAM	M5 ag	CHRM1 agonist	M1 PAM
Cc1ccccc1C(=O)NC1CCN(CC(=O)Nc2ccccc2)CC1	-8	2	3	3	1	9
CCCCn1c2c(c(=N)c3c1CCC3)CCC2	-1	0	6	-5	-4	0
CCOC(=O)/C(=C/c1c2ccccc2cc2ccccc12)NC(=O)c1ccccc1	-16	-5	-9	-5	-2	7
NC(Cc1ccc(F)cc1)c1csc(Nc2ccc(C(F)(F)F)cn2)n1 (stereo not given)	5	11	-2	7	9	1
O=C1CC(c2cccnc2)c2cc3c(cc2N1)OCCO3 (stereo not given)	39*	7	-8	1	-1	-9
COc1ccc(N2CCN(C(CNC(=O)CC(C)(C)C)c3ccc4c(c3)OCO4)CC2)cc1 (stereo not given)	31*	25	-16	-10	-13	-38
O=C(O)c1ccc(CNC(=O)C2CCCN2C(=O)OCc2ccccc2)cc1 (stereo not given)	-7	0	5	-1	0	-1
N#Cc1ccc(S(=O)(=O)N2CCN(CN3C(=O)CC4(CCCC4)C3=O)CC2)cc1	-8	2	3	1	-4	3
Cc1cc(C)nc(NC(=O)CSc2nc3ccccc3s2)n1	-5	5	1	-3	-6	5
O=C(Nc1cccc(-c2cnc3ccccc3n2)c1)c1cccc(NC(=O)c2ccco2)c1	35*	26	-18	4	2	-15
COc1ccccc1OCC(=O)Nc1cccc(-c2nnc(-c3ccco3)o2)c1	24*	12	-16	-1	-5	-22
O=C(O)c1ccc(S(=O)(=O)N2CCCCCCC2)cc1	-23	-1	3	-1	0	14
N#Cc1ccccc1OCC(=O)OCCCOC(=O)COc1ccccc1C#N	0	27*	-11	-4	-2	1
Clc1ccc(OCc2nnc(SCCN3CCCCC3)n2Cc2ccco2)cc1	99*	12	-17	-7	-5	-21
CC[C@@H](NS(=O)(=O)c1ccc(C)cc1)C(=O)Oc1ccc2c3c(c(=O)oc2c1)CCC3	-1	10	-18	3	-6	-10
Cc1ccc(S(=O)(=O)Nc2cccc(/C=C/C(=O)O)c2)cc1	1	-1	46*	-3	1	5
NS(=O)(=O)c1ccc(NC(=O)CN(C(=O)C(F)(F)F)C2CCCC2)cc1	-11	4	1	1	-1	6
CN(CC1CCCN(CCc2ccc(Cl)cc2)C1)C(=O)c1ccc2nc[nH]c2c1 (stereo not given)	48*	6	-5	-9	-7	-20
Cc1cc(OCCCn2ccnc2)cc(C(C)C)c1	26	8	-14	-10	-7	-15
COc1ccc(C2/C(=C(/O)c3ccc4c(c3)CC(C)O4)C(=O)C(=O)N2CCN2CCOCC2)cc1 (stereo not given)	3	4	-5	0	-2	1
Cc1cc(NCCCCCCCNc2cc(C)nc3cc([N+](=O)[O-])ccc23)c2ccc([N+](=O)[O-])cc2n1	34*	18	-19	-11	-8	-28
CN1CCN(C2CN(Cc3cn(Cc4ccc(Cl)cc4)nn3)S(=O)(=O)C2)CC1 (stereo not given)	nt	-3	-13	-5	nt	nt
CC1(C)CC(=O)C=C(c2n[nH]nc2C2=CCCCC2)C1	12	0	1	1	0	-6
COCc1ccc(C(=O)N2CCCC(N(C)CCc3ccccc3)C2)s1 (stereo not given)	-5	0	-1	-3	-9	-2
CCOc1ccc(C(=O)NC2CC3CCCC(C2)N3CC(C)C)cc1 (stereo not given)	40*	8	-3	-11	-6	-14
SMILES	CHRM1 antagonist	CHRM5 antagonist	M5 PAM	M5 ag	CHRM1 agonist	M1 PAM
COc1ccc2oc(C(=O)OCC(=O)NC3(C#N)CCCC3)c(C)c2c1	18	5	2	-1	-1	-6
OC(COC(c1ccccc1)c1ccccc1)CN1CCN(c2ccccn2)CC1 (stereo not given)	42*	8	-14	-7	-8	-26
CC1CCCCN1C(=O)CSc1nc(-c2ccccc2)cc(=O)[nH]1 (stereo not given)	0	-9	20*	1	-1	5
Cc1cc(S(=O)(=O)NCc2ccccc2)ccc1OCC(=O)NCc1ccccn1	-9	30*	-9	-3	-7	6
COc1ccc(-c2cn(-c3ccc(Br)cc3)c3[n+]2CCS3)cc1	44*	1	-1	-10	-8	-25
Cc1ccc2c(c1)C(=O)N1[C@H]3c4cc(C)ccc4OC[C@@H]3[C@H](c3ccccc3)[C@]1(C)C(=O)N2	48*	10	-18	-4	-5	-25
COC(=O)c1sc(N)nc1CCNC(=O)OC(C)(C)C	nt	0	4	3	nt	nt
COc1ccc(CN2CCC(Oc3ccc(C(=O)NCc4ccccn4)cc3)CC2)c(F)c1	71*	8	-7	-6	-2	-23
COc1nc(C)ccc1-c1noc(-c2ccco2)n1	-4	-5	1	-1	-6	8
C[C@H](CO)N1C[C@H](C)[C@@H](CN(C)S(=O)(=O)c2ccccc2)Oc2ccc(NC(=O)CCC(F)(F)F)cc2C1=O	77*	7	2	-5	-11	-31
COCCNC(=O)c1ccc(N2CC3CC(C2)c2cccc(=O)n2C3)c(NC(=O)c2ccccc2Cl)c1 (stereo not given)	-19	2	0	-2	26*	4
CCN(CC)CCOC(=O)C(Cc1cccc2ccccc12)CC1CCCO1 (stereo not given)	45*	1	-4	-6	-9	-25
COc1ccc([C@H]2C[C@H](O)[C@@H](n3cc(C4CC4)nn3)CN2C(=O)C2CCCCC2)cc1	1	-6	-1	2	1	15
Cc1onc(-c2c(Cl)cccc2Cl)c1C(=O)N1CCc2ccccc2C1	41*	12	-22	-8	-6	-23
CCSc1nnc(NC(=O)CSc2nncc(=O)n2N)s1	0	15	6	6	-2	3
O=C(c1ccc(OC2CCN(Cc3ccccn3)CC2)cc1)N1CCCC(O)C1 (stereo not given)	-8	-11	24*	-10	-8	5
Cc1ccc(CCNS(=O)(=O)c2ccc3c(c2)NC(=O)CCS3)cc1	-7	-14	2	2	1	2

High-throughput results (PubChem BioAssay)
